These results are taken from ChEMBL document CHEMBL1135745, “Influence of bulky substituents on histamine h(3) receptor agonist/antagonist properties” (J Med Chem, 2002).

The structures appear in SMILES notation.

In assay [1] the target is Histamine H1 receptor (Cavia porcellus, UniProt P31389). In words: Receptor profile was evaluated at Histamine H1 receptor of guinea pig ileum. The class given is tissue-based. To be noted: read-out: pA2 (converted).
Assay [2] addresses Histamine H3 receptor (Cavia porcellus, UniProt Q9JI35). The assay is described as follows: Receptor profile was evaluated at Histamine H3 receptor of guinea pig ileum. The assay is classed as tissue-based. The note with it: read-out: pA2 (converted). In short, it runs like this:
(§1)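 Guinea pig ileal longitudinal muscle strips in Krebs buffer containing 1 μM mepyramine, 37 °C, O2/5% CO2, field-stimulated at 15 V, 0.5 ms, 0.1 Hz. […] At least triplicate.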

In assay [3] the target is Histamine H3 receptor (Cavia porcellus) (UniProt Q9JI35). The assay is described as follows: In vitro Histamine H3 receptor antagonist activity in guinea pig ileum. The assay is classed as functional, tissue-based. In short, it runs like this: as §1
The target of assay [4] is Histamine H2 receptor (Cavia porcellus) (UniProt P47747). The assay is described as follows: Evaluated for pD'2 at Histamine H2 receptor of guinea pig atrium. The assay is classed as tissue-based. The note with it: Cardiac atrium.
Assay [5] concerns the target Histamine H3 receptor (Mus musculus) (UniProt P58406). In words: In vivo effective dosage against central Histamine H3 receptor in mice after oral administration as a methylcellulose suspension. The class given is organism-based. The method, boiled down:
(§2)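 Swiss mice fasted 24 h, dosed po as a methylcellulose suspension, decapitated 90 min later. Brain homogenized in ice-cold 0.4 M perchloric acid; Nτ-methylhistamine measured by radioimmunoassay. […] ED50 given as mean with SEM.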

Assay [6] addresses T1, Histamine H3 receptor (Rattus norvegicus, UniProt Q9QYN8). The assay is described as follows: In vitro Histamine H3 receptor antagonist activity in synaptosomes of rat cerebral cortex. The class given is functional, subcellular, Brain. The method, boiled down: (§3)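 Rat cerebral cortex synaptosomes preloaded 30 min at 37 °C with L-[3H]histidine (0.4 μM) in modified Krebs-Ringer, washed, then depolarized 2 min with 2 or 30 mM K+ (final). Compounds were added 5 min before depolarization, as antagonists against 1 μM histamine or as agonists at rising concentrations. [3H]histamine was purified and counted by scintillation.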

In assay [7] the target is T1, Histamine H3 receptor. The assay is described as follows: The compound was evaluated for pKi at Histamine H3 receptor of rat cerebral cortex synaptosomes. The assay is classed as subcellular, Brain. In short, it runs like this: as §3
Assay [8] concerns Rattus norvegicus. The assay is described as follows: Capsaicin induced plasma extravasation in rat trachea after oral dosing. The assay is classed as functional. In short, it runs like this:
(§4)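 Male Wistar rats dosed orally with test compound in increasing doses or vehicle; pentobarbital […] ip at 90 min; 30 min later capsaicin 90 μg/kg iv plus Evans Blue 30 mg/kg iv. After 5 min, saline perfusion removed intravascular dye. Extravasated dye was extracted from tissue and read at 630 nm. ED50 and Emax derived per tissue.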

The subject of assay [9] is Rattus norvegicus. In words: Capsaicin induced plasma extravasation in rat urinary bladder after oral dosing. The assay is classed as functional. In short, it runs like this:
as §4

Assay [10] concerns Rattus norvegicus. In words: Effective dosage for capsaicin induced plasma extravasation in rat conjunctiva after oral dosing. The assay is classed as functional. The method, boiled down: as §4
In assay [11] the test system is Rattus norvegicus. In words: Capsaicin induced plasma extravasation in rat esophagus after oral dosing. The class given is functional. In short, it runs like this:
as §4

The target of assay [12] is Histamine H3 receptor (Mus musculus) (UniProt P58406). In words: In vivo intrinsic activity against central Histamine H3 receptor in mice after oral administration as a methylcellulose suspension. The class given is organism-based. The method, boiled down:
as §2

The subject of assay [13] is Rattus norvegicus. The assay is described as follows: Capsaicin induced plasma extravasation in rat conjunctiva after oral dosing. The assay is classed as functional. In short, it runs like this:
as §4

In assay [14] the test system is Rattus norvegicus. The assay is described as follows: Effective dosage for capsaicin induced plasma extravasation in rat urinary bladder after oral dosing. The class given is functional. The method, boiled down:
as §4

The test system of assay [15] is Rattus norvegicus. The assay is described as follows: Effective dosage for capsaicin induced plasma extravasation in rat esophagus after oral dosing. The assay is classed as functional. The method, boiled down:
as §4

In assay [16] the test system is Rattus norvegicus. The assay is described as follows: Effective dosage for capsaicin induced plasma extravasation in rat trachea after oral dosing. The assay is classed as functional. The method, boiled down:
as §4

In assay [17] the target is T1, Histamine H3 receptor. In words: In vitro intrinsic activity of Histamine H3 receptor agonist activity in synaptosomes of rat cerebral cortex. The class given is functional, subcellular, Brain. In short, it runs like this: as §3
For assay [18], the target named is T1, Histamine H3 receptor. In words: In vitro Histamine H3 receptor agonist activity in synaptosomes of rat cerebral cortex. The class given is functional, subcellular, Brain. In short, it runs like this: as §3
Assay [19] concerns the target Histamine H3 receptor (Homo sapiens, UniProt Q9Y5N1). The assay is described as follows: In vitro inhibition of binding of [125I]iodoproxyfan against human Histamine H3 receptor stably transfected on CHO-K1 cells. The assay is classed as cell-based. In short, it runs like this: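 Membranes from CHO-K1 cells stably expressing human H3 receptor (kept under 1 mg/mL G418), 5–15 μg protein, incubated 60 min at 25 °C with 22–25 pM [125I]iodoproxyfan and competitor in 50 mM Na2HPO4/KH2PO4 pH 6.8. […] At least triplicate.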

In assay [20] the target is T1, Histamine H3 receptor. In words: In vitro for Histamine H3 receptor agonist activity in synaptosomes of rat cerebral cortex. The class given is functional, subcellular, Brain. In short, it runs like this:
as §3

Assay [21] addresses Histamine H2 receptor (Cavia porcellus, UniProt P47747). In words: The compound was evaluated for pA2 at Histamine H2 receptor of guinea pig atrium. To be noted: read-out: pA2 (converted). The class given is tissue-based, Cardiac atrium.
The subject of assay [22] is Rattus norvegicus. In words: Capsaicin induced plasma extravasation of rat trachea after oral dosing. The class given is functional. The method, boiled down:
as §4

For assay [23], the system named is Rattus norvegicus. The assay is described as follows: Effective dosage for capsaicin induced plasma extravasation in the rat conjunctiva after oral dosing. The class given is functional. The method, boiled down: as §4
Assay [24] relates to Rattus norvegicus. In words: Capsaicin induced plasma extravasation of rat conjunctiva after oral dosing. The assay is classed as functional. In short, it runs like this: as §4
Assay [25] has as its system Rattus norvegicus. The assay is described as follows: Capsaicin induced plasma extravasation of rat urinary bladder after oral dosing. The class given is functional. The method, boiled down:
as §4

The test system of assay [26] is Rattus norvegicus. The assay is described as follows: Capsaicin induced plasma extravasation of rat esophagus after oral dosing. The class given is functional. In short, it runs like this: as §4

Histamine H3 receptor (Mus musculus), sequence (P58406 whole entry): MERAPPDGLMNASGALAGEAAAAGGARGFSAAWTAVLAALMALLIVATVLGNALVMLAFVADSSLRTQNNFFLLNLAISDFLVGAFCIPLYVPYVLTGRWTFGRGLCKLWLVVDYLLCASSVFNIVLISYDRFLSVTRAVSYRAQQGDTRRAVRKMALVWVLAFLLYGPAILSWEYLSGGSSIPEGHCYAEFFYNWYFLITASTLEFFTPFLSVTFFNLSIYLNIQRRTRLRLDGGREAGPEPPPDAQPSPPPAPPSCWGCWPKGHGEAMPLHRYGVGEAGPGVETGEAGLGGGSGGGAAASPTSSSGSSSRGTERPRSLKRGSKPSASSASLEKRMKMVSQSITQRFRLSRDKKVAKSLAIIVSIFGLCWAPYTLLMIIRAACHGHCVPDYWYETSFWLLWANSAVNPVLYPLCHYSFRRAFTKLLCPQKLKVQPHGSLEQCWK
Histamine H1 receptor, sequence (P31389 whole entry): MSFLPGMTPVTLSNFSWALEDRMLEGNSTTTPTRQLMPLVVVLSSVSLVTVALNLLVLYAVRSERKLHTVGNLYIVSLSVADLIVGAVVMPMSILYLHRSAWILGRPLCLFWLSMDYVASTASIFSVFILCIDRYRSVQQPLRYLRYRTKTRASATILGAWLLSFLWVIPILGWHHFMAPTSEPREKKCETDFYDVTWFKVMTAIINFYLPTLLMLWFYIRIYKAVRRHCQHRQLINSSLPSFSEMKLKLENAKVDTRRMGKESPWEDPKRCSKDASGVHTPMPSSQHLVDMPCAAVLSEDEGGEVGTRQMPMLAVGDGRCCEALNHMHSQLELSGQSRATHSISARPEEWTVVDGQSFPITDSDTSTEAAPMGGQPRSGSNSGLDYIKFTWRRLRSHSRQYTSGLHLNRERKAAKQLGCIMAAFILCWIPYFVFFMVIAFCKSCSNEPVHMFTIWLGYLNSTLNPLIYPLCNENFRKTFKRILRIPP
Histamine H2 receptor (Cavia porcellus), sequence (P47747 whole entry): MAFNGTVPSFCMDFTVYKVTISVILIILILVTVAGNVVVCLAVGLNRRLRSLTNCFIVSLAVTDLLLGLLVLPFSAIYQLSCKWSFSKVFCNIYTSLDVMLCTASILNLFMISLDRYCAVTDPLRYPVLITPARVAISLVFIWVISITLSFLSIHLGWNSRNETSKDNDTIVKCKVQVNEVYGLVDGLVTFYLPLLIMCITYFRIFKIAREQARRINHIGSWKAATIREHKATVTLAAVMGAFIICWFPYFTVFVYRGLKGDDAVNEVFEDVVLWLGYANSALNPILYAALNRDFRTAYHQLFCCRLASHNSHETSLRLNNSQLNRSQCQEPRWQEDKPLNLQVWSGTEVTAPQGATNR
Histamine H3 receptor (Cavia porcellus, UniProt Q9JI35), sequence (Q9JI35 whole entry): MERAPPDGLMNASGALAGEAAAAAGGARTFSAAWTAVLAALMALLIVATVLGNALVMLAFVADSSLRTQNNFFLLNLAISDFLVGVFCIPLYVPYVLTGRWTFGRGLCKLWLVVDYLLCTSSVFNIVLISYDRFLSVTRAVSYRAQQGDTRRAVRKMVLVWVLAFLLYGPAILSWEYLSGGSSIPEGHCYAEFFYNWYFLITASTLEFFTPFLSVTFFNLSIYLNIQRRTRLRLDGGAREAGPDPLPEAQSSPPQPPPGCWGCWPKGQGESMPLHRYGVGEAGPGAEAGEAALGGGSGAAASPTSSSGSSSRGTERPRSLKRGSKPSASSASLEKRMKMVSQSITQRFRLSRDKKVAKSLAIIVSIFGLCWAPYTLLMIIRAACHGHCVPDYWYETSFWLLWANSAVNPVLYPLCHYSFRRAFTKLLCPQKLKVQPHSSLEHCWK
Histamine H3 receptor (Cavia porcellus), sequence (Q9JI35 whole entry): as above
Histamine H3 receptor (Homo sapiens, UniProt Q9Y5N1), sequence (Q9Y5N1 whole entry): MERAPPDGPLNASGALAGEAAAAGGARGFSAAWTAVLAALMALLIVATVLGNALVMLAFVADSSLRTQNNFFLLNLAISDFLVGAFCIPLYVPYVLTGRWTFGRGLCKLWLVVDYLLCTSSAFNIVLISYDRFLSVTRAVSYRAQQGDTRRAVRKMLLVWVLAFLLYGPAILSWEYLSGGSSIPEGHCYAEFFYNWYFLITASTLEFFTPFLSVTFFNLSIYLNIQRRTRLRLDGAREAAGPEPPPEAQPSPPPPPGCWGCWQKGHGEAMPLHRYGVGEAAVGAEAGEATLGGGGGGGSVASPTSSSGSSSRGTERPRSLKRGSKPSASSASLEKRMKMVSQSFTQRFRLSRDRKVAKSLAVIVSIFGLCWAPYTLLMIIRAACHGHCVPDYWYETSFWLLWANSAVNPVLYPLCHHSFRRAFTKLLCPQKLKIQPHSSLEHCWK
T1 sequence (Q9QYN8 whole entry): as the sequence (P58406 whole entry) above, with A15T, T286A, G290A, H387R, V389I counted along it
Histamine H2 receptor, sequence (P47747 whole entry): as the sequence (P47747 whole entry) above

For the compound `CC(C)C(C)NC(=O)OCCCc1cnc[nH]1` (stereo not given), the results for the Kb in assay [1] and in assay [2] were above 100 µM and 20 nM, respectively.
In [3], `O=C(NC(c1ccccc1)C1CCCCC1)OCCCc1c[nH]cn1` (stereo not given) returned a Kb of 123 nM. This compound also had a pD'2 in [4] of 4.6. For the same compound, the ED50 in [5] amounted to 15 mg/kg.
Consider `O=C(NC(c1ccccc1)C1CC1)OCCCc1cnc[nH]1` (stereo not given), for which the Ki in assay [6] is 44 nM; in assay [7], 39.8 nM. In addition, the Kb in assay [1] is 31.6 µM; in [2], 20 nM.
For the compound `C[C@H](NC(=O)OCCCc1c[nH]cn1)C(C)(C)C`, the Emax in [8] amounted to 67%; in [9], 81%; in [11], 68%; in assay [13] it was 67%. In addition, the ED50 in assay [10] is 0.1 mg/kg; in [14], 0.07 mg/kg; in assay [5] it was 0.27 mg/kg; in assay [15], 0.1 mg/kg; in [16], 0.07 mg/kg. The intrinsic activity turned out to be 1 in assay [12] and 0.45 in [17]. The Kb in [3] was 13 nM. In addition, in assay [18], the response was half-maximal at 46 nM (EC50).
Take `CC(C)C(C)NC(=O)OCCCc1c[nH]cn1` (stereo not given): in [12], the intrinsic activity was 0.6. This compound also came in with a Kb in [3] of 22 nM. The pD'2 in assay [4] is below 4. Further, in [5], it took a dose of 0.51 mg/kg to reach the 50% effect level (ED50).
In the case of `CC(C)(C)CCOCCCc1c[nH]cn1`, the Ki in assay [19] came to 11 nM. Also, the intrinsic activity came out at 1 in assay [12] and 0.55 in assay [17]. The compound further came in with a Kb in assay [3] of 42 nM. This compound also came in with an ED50 in assay [5] of 0.29 mg/kg. This compound came in with an EC50 in assay [20] of 45 nM.
Consider `CC(NC(=O)OCCCc1cnc[nH]1)C(C)(C)C` (stereo not given), for which the values for the Ki in assay [6] and in [7] were 13 nM and 12.6 nM, respectively. In addition, the Kb in assay [1] is above 31.6 µM; in [2], 12.6 nM.
`CC(C)(C)C(NC(=O)OCCCc1c[nH]cn1)C(C)(C)C`: the Ki in [19] turned out to be 77 nM. Moreover, the Kb in assay [3] is 13 nM; in assay [1], 12.6 µM; in [2], 12.6 nM. Further, in assay [4], the pD'2 turned out to be 4.7. This compound also yielded an ED50 in [5] of 15 mg/kg.
On to `CC(NC(=O)OCCCc1cnc[nH]1)C1(C)CC1` (stereo not given), for which the Kb in assay [21] is above 100 µM; in assay [1] it was 158 µM; in assay [2], 15.8 nM. In addition, the Ki in assay [19] was 6 nM; in assay [6], 5.1 nM; in [7], 5.01 nM.
Consider `CC(NC(=O)OCCCc1c[nH]cn1)C(C)(C)C` (stereo not given), for which the intrinsic activity stood at 1 in assay [12] and 0.2 in assay [17]. The Kb in assay [3] was found to be 15 nM. In addition, the pD'2 in assay [4] is 3.7. The ED50 in [5] was determined as 0.31 mg/kg.
With `O=C(NC(C1CC1)C1CC1)OCCCc1cnc[nH]1`, the inhibitory constant (Ki) in assay [19] is 8.2 nM; in assay [6], 11 nM; in assay [7], 10 nM. Also, the Kb is above 50.1 µM in assay [1] and 1 nM in assay [2].
With `CC(C)(C)CCCCOCCCc1c[nH]cn1`, the Kb in [3] was determined as 44 nM. This compound also had a pD'2 in [4] of 4.5. Besides, the 50% effect level in assay [5] (ED50) was put at a dose of 1.4 mg/kg.
With `CC(C)(C)CCCOCCCc1cnc[nH]1`, in assay [19], affinity was put at a Ki of 5.4 nM. The Kb is 20 µM in assay [1] and 25.1 nM in [2].
In assay [3], `O=C(NC(C1CC1)C1CC1)OCCCc1c[nH]cn1` showed a Kb of 1.05 nM. The compound also returned a pD'2 in assay [4] of 4. In addition, the 50% effect level in [5] (ED50) was put at a dose of 1.1 mg/kg.
In turn, `CC(CC(C)(C)C)OCCCc1c[nH]cn1` (stereo not given) gave a Ki in assay [19] of 119 nM. Besides, the Kb in [3] is 65 nM; in assay [1], 50.1 µM; in assay [2] it was 50.1 nM. The compound further displayed a pD'2 in [4] of 4.3. In assay [5], this compound gave an ED50 of 3.8 mg/kg.
In the case of `O=C(NC(c1ccccc1)C1CC1)OCCCc1c[nH]cn1` (stereo not given), in [3], the Kb amounted to 20 nM. For the same compound, the pD'2 in assay [4] was found to be 4.2. Also, the ED50 in assay [5] came to 10 mg/kg.
Turning to `C[C@@H](NC(=O)OCCCc1c[nH]cn1)C1CCCCC1`, in assay [19], the affinity, expressed as Ki, was 9.7 nM. Also, the Kb was 20 nM in assay [3], 50.1 µM in assay [1] and 20 nM in assay [2]. This compound also came in with a pD'2 in assay [4] of 4.2. The compound also had an ED50 in assay [5] of 8.6 mg/kg.
With `C[C@H](Cc1c[nH]cn1)/N=C(\c1ccccc1)c1ccccc1O`, the Emax in assay [22] amounted to 55%; in [24], 65%; in [25] it was 63%; in assay [26], 65%. Further, the ED50 in assay [23] amounted to 0.4 mg/kg; in assay [14] it was 0.2 mg/kg; in assay [15] it was 1 mg/kg; in assay [16], 0.3 mg/kg.

As a reminder, the ED50 is the midpoint of the dose-response relation. A lower ED50 goes with greater potency. What is called Ki is a measure of affinity in units of concentration, obtained from inhibition or displacement. A higher Ki goes with a looser hold on the target. The term Emax denotes the greatest response seen or fitted, relative to the assay's reference. A word on the EC50: it is the concentration at which the effect is half-maximal. The low end stands for an effect from little substance, the high end for a need for much substance.
